ChEMBL document CHEMBL1138124, “Novel sulfonanilide analogues suppress aromatase expression and activity in breast cancer cells independent of COX-2 inhibition” (J Med Chem, 2006)
Activity calls are given as the source filed them. No cut-off for these calls is given here.

How the values were obtained:
[1] = molecular target: T1, Aromatase (Homo sapiens, UniProt P11511); experiment: Inhibition of aromatase activity in human placental microsomes at 5 uM; parameters: species or system Placenta
T1 sequence (P11511 whole entry): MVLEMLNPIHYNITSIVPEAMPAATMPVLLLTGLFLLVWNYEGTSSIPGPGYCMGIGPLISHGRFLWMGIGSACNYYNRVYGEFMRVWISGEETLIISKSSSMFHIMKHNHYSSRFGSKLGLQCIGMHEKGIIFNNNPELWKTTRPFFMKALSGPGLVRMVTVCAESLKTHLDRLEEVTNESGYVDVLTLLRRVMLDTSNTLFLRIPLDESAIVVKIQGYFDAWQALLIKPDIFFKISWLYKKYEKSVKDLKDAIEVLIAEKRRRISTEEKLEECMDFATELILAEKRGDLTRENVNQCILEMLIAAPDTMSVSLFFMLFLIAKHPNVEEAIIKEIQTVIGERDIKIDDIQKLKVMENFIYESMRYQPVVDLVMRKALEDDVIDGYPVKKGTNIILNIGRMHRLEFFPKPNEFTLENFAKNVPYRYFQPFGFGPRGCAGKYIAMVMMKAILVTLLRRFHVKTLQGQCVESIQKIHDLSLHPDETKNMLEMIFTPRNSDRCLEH
Outline: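 Human term placental microsomes (50 µg protein) incubated with 100 nM [1β-3H]androst-4-ene-3,17-dione for 15 min at 37 °C, compound at 5 µM. Quenched with chloroform; released 3H2O counted. Triplicates, with background taken from boiled microsomes. 50 µM aminoglutethimide served as positive control. Normalized to vehicle; three independent determinations.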

[2] = tested on: MDA-MB-231; experiment: Reduction in PGE2 levels in MDA-MB-231 cell; assay type: functional, cell-based; conditions: Homo sapiens
Outline: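 MDA-MB-231 cells in phenol red-free MEM with 10% FBS were plated at 15 × 10^4 per dish, adhered overnight, then serum-starved 24 h. They were then treated 24 h at 37 °C with 25 µM agent or DMSO. PGE2 in the medium was measured by ELISA and normalized to total protein from NaOH extracts; mean ± SEM, n = 6.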

[3] = tested on: SK-BR-3; experiment: Reduction in CYP19 mRNA expression in SKBr3 cells after 24h exposure to 25uM relative to control; assay type: functional, cell-based; conditions: Homo sapiens
Outline: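 SK-BR-3 cells were exposed 24 h to 25 µM agent or vehicle and total RNA isolated. DNase-treated RNA (2 µg) was reverse transcribed with random hexamers. CYP19 transcripts were quantified by real-time PCR (50 cycles, 95 °C 15 s / 60 °C 1 min), with 18S rRNA as housekeeping reference, relative to vehicle control.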

| Inhibition [1] | Compound | Activity [2] | Activity [3] |
| --- | --- | --- | --- |
| Not Active | CCCOc1cc([N+](=O)[O-])ccc1NS(C)(=O)=O | – | – |
| Not Active | CN(c1ccc([N+](=O)[O-])cc1OC1CCCCC1)S(C)(=O)=O | inactive | Active |
| Not Active | COc1cc([N+](=O)[O-])ccc1NS(C)(=O)=O | – | – |
| Not Active | CS(=O)(=O)Nc1ccc([N+](=O)[O-])cc1OC1CCCC1 | Active | – |
| Not Active | CS(=O)(=O)Nc1ccc([N+](=O)[O-])cc1OCC1CCCCC1 | – | – |
| Not Active | CCCCCCOc1cc([N+](=O)[O-])ccc1N(C)S(C)(=O)=O | – | – |
| Not Active | CCCOc1cc([N+](=O)[O-])ccc1N(C)S(C)(=O)=O | – | – |
| Not Active | CC(C)Oc1cc([N+](=O)[O-])ccc1NS(C)(=O)=O | – | – |
| Not Active | CC(C)Oc1cc([N+](=O)[O-])ccc1N(C)S(C)(=O)=O | – | – |
| Not Active | CCCCCCCCCOc1cc([N+](=O)[O-])ccc1N(C)S(C)(=O)=O | – | – |
| Not Active | COc1cc([N+](=O)[O-])ccc1N(C)S(C)(=O)=O | – | – |
| Not Active | CN(c1ccc([N+](=O)[O-])cc1OC1CCCC1)S(C)(=O)=O | inactive | – |
| Not Active | CS(=O)(=O)Nc1ccc([N+](=O)[O-])cc1OC1CCCCC1 [NS-398] | Active | Active |
| Not Active | CCC(CC)Oc1cc([N+](=O)[O-])ccc1NS(C)(=O)=O | Active | Active |
| Not Active | CCCCCCCCCOc1cc([N+](=O)[O-])ccc1NS(C)(=O)=O | – | – |
| Not Active | CCCCCCOc1cc([N+](=O)[O-])ccc1NS(C)(=O)=O | – | – |
| Not Active | CN(c1ccc([N+](=O)[O-])cc1OCC1CCCCC1)S(C)(=O)=O | inactive | – |
| Not Active | CCC(CC)Oc1cc([N+](=O)[O-])ccc1N(C)S(C)(=O)=O | inactive | Active |
